Molecules are shown by their SMILES.

Test [1] deals with Hippocampus. Put plainly: Cognitive enhancing effect in Sprague-Dawley rat hippocampal CA1 region assessed as increase in amplitude of populations spikes at 10 uM. It counts as functional. In short, it runs like this:
(§1)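 Male Sprague–Dawley rats (75–150 g) were halothane-anesthetized and decapitated. Coronal hippocampal slices were cut in ice-cold carbogenated aCSF and rested 1 h at room temperature. Extracellular field PS were recorded in CA1 after at least 15 min of stable baseline. Compound (10 mM DMSO stock, diluted ≥1000-fold in aCSF) was bath-perfused, then washed out. Amplitude was normalized to the mean of 4–5 pre-drug responses; mean ± SE, paired t-test.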

Test [2] deals with Hippocampus. Put plainly: Cognitive enhancing effect in Sprague-Dawley rat hippocampal CA1 region assessed as increase in amplitude of populations spikes at 10 uM in presence of CGP-55845 relative to basal level. It counts as functional. A digest of the protocol: (§2)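 CA1 field PS were recorded extracellularly in coronal hippocampal slices from male Sprague–Dawley rats (75–150 g), kept in carbogenated aCSF. Receptor antagonists (d-tubocurarine, atropine, CGP55845 or 8-cyclopentyl-theophylline) were bath-perfused together with the compound, which was diluted ≥1000-fold from a 10 mM DMSO stock. PS amplitude was normalized to the mean of 4–5 responses before drug; mean ± SE, Student's t-test.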

Test [3] concerns Hippocampus. Put plainly: Cognitive enhancing effect in Sprague-Dawley rat hippocampal CA1 region assessed as increase in amplitude of populations spikes at 10 uM in presence of atropine. It counts as functional. A digest of the protocol: as §2
Test [4] deals with Hippocampus. Put plainly: Cognitive enhancing effect in Sprague-Dawley rat hippocampal CA1 region assessed as increase in amplitude of populations spikes. It counts as functional, tissue-based. A digest of the protocol: as §1
The test system of test [5] is Hippocampus. Put plainly: Cognitive enhancing effect in Sprague-Dawley rat hippocampal CA1 region assessed as increase in amplitude of populations spikes at 10 uM in presence of CPT relative to basal level. It counts as functional. A digest of the protocol: as §2
Test [6] relates to Hippocampus. Put plainly: Cognitive enhancing effect in Sprague-Dawley rat hippocampal CA1 region assessed as increase in amplitude of populations spikes at 10 uM after 20 mins of compound wash out. It counts as functional. In short, it runs like this: as §1
Test [7] has as its system Hippocampus. Put plainly: Cognitive enhancing effect in Sprague-Dawley rat hippocampal CA1 region assessed as amplitude of populations spikes at 10 uM in presence of d-tubocurarine. It counts as functional. A digest of the protocol: as §2
The test system of test [8] is Hippocampus. Put plainly: Cognitive enhancing effect in Sprague-Dawley rat hippocampal CA1 region assessed as increase in amplitude of populations spikes at 1 uM. It is filed as functional. In short, it runs like this: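 Male Sprague-Dawley rats (75–150 g) anesthetized with halothane and decapitated. 400 µm coronal hippocampal slices cut in ice-cold carbogenated aCSF, then held 1 h at room temperature. Extracellular field recording of evoked population spikes in CA1. After at least 15 min of stable baseline, analogs (10 mM DMSO stocks, diluted ≥1000-fold in aCSF) were bath-perfused. Amplitude normalized to the mean of 4–5 pre-drug responses.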

The subject of test [9] is Hippocampus. Put plainly: Cognitive enhancing effect in Sprague-Dawley rat hippocampal CA1 region assessed as increase in amplitude of populations spikes at 100 uM. It counts as functional.
Test [10] concerns Hippocampus. Put plainly: Decrease in amplitude of populations spikes in Sprague-Dawley rat hippocampal CA1 region at 10 uM. It is filed as functional. Set-up: scale not given: the % may be the effect or the level left. A digest of the protocol:
as §1

Test [11] deals with Hippocampus. Put plainly: Decrease in amplitude of populations spikes in Sprague-Dawley rat hippocampal CA1 region. It is filed as functional, tissue-based. In short, it runs like this: as §1
The test system of test [12] is Hippocampus. Put plainly: Decrease in amplitude of populations spikes in Sprague-Dawley rat hippocampal CA1 region at 10 uM after 10 mins of compound wash out. Set-up: scale not given: the % may be the effect or the level left. It counts as functional. A digest of the protocol: as §1

Regarding `Cn1c(=O)c2c(ncn2CCCC(=O)N2CCCC2=O)n(C)c1=O`, the Activity in test [1] turned out to be 6.4%.

In the case of `Cn1c(=O)c2c(ncn2CC(=O)N2CCCC2=O)n(C)c1=O`, the Activity in test [1] stood at 6.4%.

As usually defined, the EC50 is the concentration needed to bring the measured effect to its halfway point. Consider `Cn1c(=O)c2c(ncn2CCCC(=O)N2CCCCCC2=O)n(C)c1=O`, for which the Activity in [2] is 32.7%; in [3] it was 0.2%; in test [4], “Dose-dependent effect”; in [5] it was 47.9%; in test [1] it was 56.5%; in test [6], 45.8%. Moreover, in [7], the Activity is listed as -2.5%. For the same compound, in test [4], the EC50 stood at 2000 nM.

As for `C[C@H](NC[C@H](O)CP(=O)(O)Cc1ccccc1)c1ccc(Cl)c(Cl)c1`, in test [8], the Activity turned out to be 53.8%.

With `Cn1c(=O)c2c(ncn2CC(=O)N2CCCCCC2=O)n(C)c1=O`, the Activity in test [1] is on record as 42.4%.

As for `COc1cc2c3cc1Oc1cc(ccc1O)C[C@@H]1c4c(cc(OC)c(O)c4Oc4ccc(cc4)C[C@@H]3N(C)CC2)CC[N+]1(C)C.[Cl-]`, the Activity in test [9] is given as 1.8%.

With `Cn1c(=O)c2c(ncn2CCCC(=O)N2CCCCC2=O)n(C)c1=O`, the Activity in test [2] was 10.6%; in test [10], -25.9%; in [11], “Dose-dependent effect”; in [5] it was -27.6%; in [12], 91.1%. For the same compound, in test [11], the EC50 turned out to be 60 nM.

In the case of `CC[C@@]1(O)C(=O)OCc2c1cc1n(c2=O)Cc2cc3ccccc3nc2-1` [CAMPTOTHECIN], the Activity in test [8] stood at 51.6%.

As to `Cn1c(=O)c2c(ncn2CCC(=O)N2CCCCCC2=O)n(C)c1=O`, in test [1], the Activity was found to be 40.9%.

The record behind these values is ChEMBL document CHEMBL1156719, “Synthesis and structure-activity relationship studies of theophylline analogs on population responses in the rat hippocampus in vitro” (Bioorg Med Chem, 2008).
